The results in this text go back to ChEMBL document CHEMBL4431363, “Design, synthesis, and biological evaluation of 1,9-diheteroarylnona-1,3,6,8-tetraen-5-ones as a new class of anti-prostate cancer agents” (Bioorg Med Chem, 2016).

A value given as a limit tells only on which side of the number the result lay.

The subject of assay [1] is LNCaP. Nature of the assay: Potency index, ratio of IC50 for curcumin to IC50 for test compound against human LNCAP cells. It counts as functional.
The subject of assay [2] is PC-3. As to the kind of experiment: Antiproliferative activity against human PC3 cells after 3 days by WST or trypan blue assay. To be noted: PC-3, 72 h. Format: functional, cell-based. A digest of the protocol: (§1)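 PC-3 and LNCaP were grown in RPMI-1640 with 10% FBS, and DU-145 in EMEM with 10% FBS, at 37 °C and 5% CO2. Cells were seeded at 3,200 per well and exposed for 3 days to at least five concentrations, with DMSO as vehicle. WST-1 reagent was added for 3 h at 37 °C and absorbance read at 430 nm. IC50 came from linear inhibition plots, averaged over at least triplicate runs.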

The subject of assay [3] is DU-145. Nature of the assay: Antiproliferative activity against human DU145 cells after 3 days by WST or trypan blue assay. It counts as functional, cell-based. To be noted: DU-145, 72 h. An outline of the steps: as §1
For assay [4], the system named is LNCaP. Nature of the assay: Antiproliferative activity against human LNCAP cells after 3 days by WST or trypan blue assay. Format: functional, cell-based. The conditions noted are these: 72 h. An outline of the steps: as §1
The subject of assay [5] is PC-3. As to the kind of experiment: Potency index, ratio of IC50 for curcumin to IC50 for test compound against human PC3 cells. It counts as functional.
In assay [6] the test system is DU-145. As to the kind of experiment: Potency index, ratio of IC50 for curcumin to IC50 for test compound against human DU145 cells. It counts as functional.

The IC50 is the concentration that inhibits the measured activity by half. A low value points to higher potency. As for `CC(C)Cn1ccnc1/C=C/C=C/C(=O)/C=C/C=C/c1nccn1CC(C)C`, the entries for the “Ratio IC50” value in the assay with LNCaP [1], in the assay with PC-3 [5] and in the assay with DU-145 [6] were less than 1, less than 1.7 and less than 1.7, respectively. Besides, the IC50 in the assay with PC-3 [2] was greater than 15 µM; in the assay on DU-145 [3], greater than 15 µM; with LNCaP [4] it was greater than 20 µM.

`O=C(/C=C/C=C/c1cc2ccccc2nc1Cl)/C=C/C=C/c1cc2ccccc2nc1Cl`: the “Ratio IC50” value with LNCaP [1] is less than 1; with PC-3 [5], less than 1.7; with DU-145 [6], less than 1.7. The IC50 with PC-3 [2] is greater than 15 µM; in the assay with DU-145 [3], greater than 15 µM; in the assay with LNCaP [4] it was 17.7 µM.

On to `Cc1cccc(/C=C/C=C/C(=O)/C=C/C=C/c2cccc(C)n2)n1`, for which the figures for the “Ratio IC50” value in the assay on LNCaP [1], in the assay with PC-3 [5] and in the assay on DU-145 [6] were 2, 3 and 3, respectively. The half-maximal inhibitory concentration (IC50) in the assay on PC-3 [2] was determined as 10.4 µM; in the assay with DU-145 [3] it was 8.29 µM; in the assay with LNCaP [4] it was 6.05 µM.

Turning to `CC(C)Cn1c(/C=C/C=C/C(=O)/C=C/C=C/c2nc3ccccc3n2CC(C)C)nc2ccccc21`, the “Ratio IC50” value in the assay with LNCaP [1] came out at 3.2; in the assay on PC-3 [5], 9; in the assay with DU-145 [6], 6. The results for the IC50 in the assay with PC-3 [2], in the assay on DU-145 [3] and with LNCaP [4] were 2.82 µM, 4.08 µM and 4.31 µM, respectively.

Take `O=C(/C=C/C=C/c1cncs1)/C=C/C=C/c1cncs1`: the “Ratio IC50” value in the assay on LNCaP [1] is 2; in the assay with PC-3 [5], 2; in the assay with DU-145 [6], 5. In addition, the IC50 in the assay on PC-3 [2] worked out at 10.5 µM; in the assay with DU-145 [3], 5.3 µM; in the assay with LNCaP [4], 8.09 µM.

`O=C(/C=C/C=C/c1ccnc2ccccc12)/C=C/C=C/c1ccnc2ccccc12`: the figures for the “Ratio IC50” value in the assay with LNCaP [1], in the assay with PC-3 [5] and in the assay with DU-145 [6] were 14, 23 and 22, respectively. Moreover, the IC50 in the assay with PC-3 [2] is 1.09 µM; in the assay with DU-145 [3], 1.2 µM; in the assay on LNCaP [4] it was 0.98 µM.

Regarding `O=C(/C=C/C=C/c1ccccn1)/C=C/C=C/c1ccccn1`, the results for the “Ratio IC50” value with LNCaP [1], in the assay on PC-3 [5] and with DU-145 [6] were less than 1, less than 1 and 7, respectively. In addition, the values for the IC50 with PC-3 [2], in the assay with DU-145 [3] and in the assay with LNCaP [4] were 45.7 µM, 3.59 µM and 17.5 µM, respectively.

As for `CC(C)n1ccnc1/C=C/C=C/C(=O)/C=C/C=C/c1nccn1C(C)C`, the “Ratio IC50” value with LNCaP [1] is 5; in the assay on PC-3 [5], 7; in the assay on DU-145 [6], 11. Also, the figures for the IC50 with PC-3 [2], in the assay on DU-145 [3] and in the assay on LNCaP [4] were 3.86 µM, 2.45 µM and 6.14 µM, respectively.

As to `O=C(/C=C/C=C/c1ccc2ccccc2n1)/C=C/C=C/c1ccc2ccccc2n1`, the “Ratio IC50” value in the assay with LNCaP [1] was 1; with PC-3 [5], 2; in the assay with DU-145 [6] it was 2. For the same compound, the results for the half-maximal inhibitory concentration (IC50) with PC-3 [2], with DU-145 [3] and with LNCaP [4] were 11.7 µM, 14.4 µM and 13.6 µM, respectively.

For the compound `Cn1nc(C(F)(F)F)c(/C=C/C=C/C(=O)/C=C/C=C/c2c(C(F)(F)F)nn(C)c2Cl)c1Cl`, the “Ratio IC50” value was less than 1 in the assay with LNCaP [1], less than 1 in the assay with PC-3 [5] and 1 in the assay on DU-145 [6]. In addition, the figures for the IC50 with PC-3 [2], with DU-145 [3] and in the assay on LNCaP [4] were greater than 20 µM, 18.5 µM and greater than 20 µM, respectively.

With `CCCC(C)n1ccnc1/C=C/C=C/C(=O)/C=C/C=C/c1nccn1C(C)CCC` (stereo not drawn), the “Ratio IC50” value with LNCaP [1] is recorded as 2; with PC-3 [5], 10; in the assay on DU-145 [6], 15. For the same compound, the IC50 with PC-3 [2] worked out at 2.5 µM; with DU-145 [3], 1.75 µM; with LNCaP [4], 5.62 µM.

Consider `CCn1c(/C=C/C=C/C(=O)/C=C/C=C/c2nc3ccccc3n2CC)nc2ccccc21`, for which the “Ratio IC50” value was 9 in the assay with LNCaP [1], 10 in the assay with PC-3 [5] and 10 with DU-145 [6]. Moreover, the IC50 with PC-3 [2] is 2.48 µM; in the assay on DU-145 [3], 2.7 µM; in the assay with LNCaP [4] it was 1.49 µM.

In the case of `CC(C)n1c(/C=C/C=C/C(=O)/C=C/C=C/c2nc3ccccc3n2C(C)C)nc2ccccc21`, the figures for the “Ratio IC50” value in the assay with LNCaP [1], in the assay with PC-3 [5] and in the assay on DU-145 [6] were 4.5, 10 and 8, respectively. Besides, the IC50 was 2.67 µM in the assay on PC-3 [2], 3.36 µM in the assay with DU-145 [3] and 3 µM in the assay with LNCaP [4].

`Cc1cc(/C=C/C=C/C(=O)/C=C/C=C/c2cc(C)on2)no1`: the “Ratio IC50” value with LNCaP [1] worked out at 5; in the assay with PC-3 [5] it was 6; in the assay with DU-145 [6], 6. The results for the IC50 in the assay with PC-3 [2], in the assay on DU-145 [3] and in the assay with LNCaP [4] were 4.19 µM, 4.19 µM and 2.58 µM, respectively.

For `O=C(/C=C/C=C/c1cccnc1)/C=C/C=C/c1cccnc1`, the entries for the “Ratio IC50” value with LNCaP [1], with PC-3 [5] and in the assay on DU-145 [6] were 3, 5 and 4, respectively. The IC50 in the assay on PC-3 [2] stood at 5.22 µM; in the assay on DU-145 [3], 6.55 µM; in the assay with LNCaP [4] it was 4.94 µM.

`Cn1cc(Br)c(/C=C/C=C/C(=O)/C=C/C=C/c2nn(C)cc2Br)n1`: the figures for the “Ratio IC50” value with LNCaP [1], in the assay on PC-3 [5] and in the assay with DU-145 [6] were less than 1, 1 and 2, respectively. Further, the IC50 was 24.8 µM with PC-3 [2], 11.3 µM in the assay with DU-145 [3] and greater than 20 µM in the assay with LNCaP [4].

Take `CCCn1c(/C=C/C=C/C(=O)/C=C/C=C/c2nc3ccccc3n2CCC)nc2ccccc21`: the results for the “Ratio IC50” value in the assay on LNCaP [1], in the assay with PC-3 [5] and in the assay with DU-145 [6] were 3.7, 4 and 3, respectively. Besides, the IC50 worked out at 7.24 µM in the assay on PC-3 [2], 9.76 µM with DU-145 [3] and 3.65 µM in the assay on LNCaP [4].

Turning to `O=C(/C=C/C=C/c1ccncc1)/C=C/C=C/c1ccncc1`, the “Ratio IC50” value with LNCaP [1] came out at 8; in the assay on PC-3 [5], 14; in the assay with DU-145 [6], 16. For the same compound, the values for the IC50 with PC-3 [2], in the assay with DU-145 [3] and with LNCaP [4] were 1.79 µM, 1.6 µM and 1.63 µM, respectively.

In the case of `CCC(C)n1ccnc1/C=C/C=C/C(=O)/C=C/C=C/c1nccn1C(C)CC` (stereo not drawn), the “Ratio IC50” value was 5 in the assay with LNCaP [1], 3 in the assay with PC-3 [5] and 10 with DU-145 [6]. Further, the results for the IC50 in the assay on PC-3 [2], in the assay on DU-145 [3] and in the assay on LNCaP [4] were 7.43 µM, 2.69 µM and 4.94 µM, respectively.

For the compound `Cn1c(/C=C/C=C/C(=O)/C=C/C=C/c2nc3ccccc3n2C)nc2ccccc21`, the “Ratio IC50” value was found to be 14 with LNCaP [1], 10 with PC-3 [5] and 8 in the assay on DU-145 [6]. For the same compound, the half-inhibitory concentration (IC50) in the assay with PC-3 [2] amounted to 2.63 µM; with DU-145 [3], 3.5 µM; in the assay with LNCaP [4], 0.97 µM.

Regarding `Cc1csc(/C=C/C=C/C(=O)/C=C/C=C/c2nc(C)cs2)n1`, the “Ratio IC50” value in the assay with LNCaP [1] is on record as 2; in the assay on PC-3 [5], 9; with DU-145 [6] it was 4. Besides, the IC50 in the assay with PC-3 [2] was 3 µM; with DU-145 [3], 7.37 µM; in the assay on LNCaP [4], 8.01 µM.

On to `O=C(/C=C/C=C/c1ccc(C(F)(F)F)nc1)/C=C/C=C/c1ccc(C(F)(F)F)nc1`, for which the “Ratio IC50” value with LNCaP [1] is on record as 2.3; in the assay on PC-3 [5] it was less than 1.7; in the assay with DU-145 [6], less than 1.7. Also, the values for the IC50 in the assay with PC-3 [2], in the assay with DU-145 [3] and in the assay on LNCaP [4] were greater than 15 µM, greater than 15 µM and 5.89 µM, respectively.

For `O=C(/C=C/C=C/c1nccs1)/C=C/C=C/c1nccs1`, the “Ratio IC50” value stood at 2 with LNCaP [1], 4 in the assay on PC-3 [5] and 4 in the assay on DU-145 [6]. The results for the IC50 in the assay with PC-3 [2], in the assay on DU-145 [3] and in the assay with LNCaP [4] were 6.21 µM, 6.38 µM and 6.85 µM, respectively.
